≈ marks a conversion by molar mass, not a printed value.
Legend:
[1] = Apparent permeability in dog MDCK2 cells at pH 7.4; format: ADME, cell-based, Canis lupus familiaris, MDCK-II; details: MDCK
In short: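 Passive permeability across MDCK-II cells; mean apparent permeability reported.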

[2] = Lipophilicity, log D of compound at pH 7.4; format: physicochemical; details: buffer
[3] = Volume of distribution in Sprague-Dawley rat at 1 mg/kg, iv; format: ADME, organism-based; details: in vivo
[4] = Cmax in Sprague-Dawley rat at 3 mg/kg, po; format: ADME, organism-based; design: dose 3 mg/kg, route oral; details: in vivo
In short: (§1)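 Sprague-Dawley rats dosed orally at 3 mg/kg, with intravenous reference at 1 mg/kg.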

[5] = Half life in Sprague-Dawley rat at 1 mg/kg, iv; format: ADME, organism-based; details: in vivo
[6] = AUC infinity in Sprague-Dawley rat at 3 mg/kg, po; format: ADME, organism-based; design: dose 3 mg/kg, route oral, time infinity; details: in vivo; in short: as §1
[7] = Aqueous solubility of compound in pH 2 buffer; format: physicochemical
In short: (§2)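 Solubility measured on crystalline material at pH 6.5 and pH 2.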

[8] = Aqueous solubility of compound in pH 6.5 buffer; format: physicochemical; in short: as §2
[9] = Oral bioavailability in Sprague-Dawley rat at 3 mg/kg; format: ADME, organism-based; details: in vivo; in short: as §1
[10] = Intrinsic clearance in human liver microsome; format: ADME; details: liver microsomes, read-out: CLH
[11] = Intrinsic clearance in human hepatocytes per million cells; format: ADME, cell-based, Hepatocyte; details: read-out: CLH
[12] = Clearance in Sprague-Dawley rat plasma at 1 mg/kg, iv; format: ADME, organism-based

Compound | logD [2] | also measured
C[C@@H]1[C@@H]2CN(c3nc(Nc4cnn(C)c4)ncc3F)C[C@]12NC(=O)[C@@H]1C[C@H]1C#N | 2.35 | Papp [1]: 12.9 ×10⁻⁶ cm/s
C[C@@H]1[C@@H]2CN(c3nc(Nc4cnn(C)c4)ncc3F)C[C@]12NC(=O)[C@H]1CC1(F)F | 2.92 | 
C[C@@H]1[C@@H]2CN(c3nc(Nc4cnn(C)c4)ncc3F)C[C@]12NC(=O)[C@@H]1CC1(F)F | 2.65 | Vd [3]: 1.2 L/kg; Cmax [4]: 614 ng/mL; Papp [1]: 17 ×10⁻⁶ cm/s; half-life [5]: 1.4 h; AUC(0-inf) [6]: 2030 ng·h/mL; solubility [7]: > 15000 µg/mL; solubility [8]: 140 µg/mL (≈ 344 µM); bioavailability [9]: 54%; microsomal CLint [10]: < 8 µL/min/mg; hepatocyte CLint [11]: 3.45 µL/min/1e6 cells; clearance [12]: 13 mL/min/kg
C[C@@H]1[C@@H]2CN(c3nc(Nc4cnn(CCO)c4)ncc3F)C[C@]12NC(=O)[C@H]1C[C@@H]1C#N | 1.75 | Papp [1]: 1.2 ×10⁻⁶ cm/s
CCNC(=O)c1ccc(Nc2nccc(N3CC4CCC(C3)N4C(=O)C3CC3)n2)cc1 | 1.8 | 
CCNC(=O)c1ccc(Nc2nccc(N3CC4CC(C3)N4C(=O)C3CC3)n2)cc1 | 1.7 | 
C[C@@H]1[C@@H]2CN(c3nc(Nc4cnn(C)c4)ncc3F)C[C@]12NC(=O)[C@H]1C[C@@H]1C#N | 2.32 | Papp [1]: 13.8 ×10⁻⁶ cm/s

Further lines, with some results ahead:

logD [2] | Compound | also measured
1.75 | O=C(N[C@]12C[C@H]1CN(c1nc(Nc3cnn(CCO)c3)ncc1F)C2)C1CC1 | 
1.43 | N#C[C@H]1C[C@@H]1C(=O)N[C@@]12C[C@@H]1CN(c1nc(Nc3cnn(CCO)c3)ncc1F)C2 | 
1.8 | O=C(C1CC1)N1C2CCC1CN(c1nc(Nc3cnn(CCO)c3)ncc1F)C2 | 
1.74 | O=C(N[C@@]12C[C@@H]1CN(c1nc(Nc3cnn(CCO)c3)ncc1F)C2)C1CC1 | 
1.4 | N#C[C@@H]1C[C@H]1C(=O)N[C@@]12C[C@@H]1CN(c1nc(Nc3cnn(CCO)c3)ncc1F)C2 | 
1.71 | C[C@@H]1[C@@H]2CN(c3nc(Nc4cnn(CCO)c4)ncc3F)C[C@]12NC(=O)[C@@H]1C[C@H]1C#N | 
2.1 | C[C@@H]1[C@@H]2CN(c3nc(Nc4cnn(CCO)c4)ncc3F)C[C@]12NC(=O)C1CC1 | 

— ChEMBL document CHEMBL4619733, “Design and optimization of a series of 4-(3-azabicyclo[3.1.0]hexan-3-yl)pyrimidin-2-amines: Dual inhibitors of TYK2 and JAK1” (Bioorg Med Chem, 2020)
